core dimer inh: blocks dimerization of HCV core protein. TR-FRET GST/Flag-core106 dimerization, 1536-well. inhibition, % at 5 µM. hit rate 0.33% among 300,000;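 active means inhibition above the mean of all tested compounds plus 3 SD, set per screening campaign, cut at about 45% in these data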
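Assay system – GST-tagged and Flag-tagged HCV core protein residues 1-106 · Quantity – core106 proteins, GST 13.5 nM and Flag 17 nM · Benchmarks – unlabelled core106 and no-GST-core106 wells · Read-out basis – percent inhibition of core106 dimerization signal · Detection – time-resolved FRET, ex 340 nm, em 617 and 671 nm · Schedule – 4 h at 22.5 °C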
DNA FID counter-1: counter-screen for HCV NS3 helicase inhibitors: DNA intercalator displacement; hit rate 0.17% among 290,000; AID 1845; inhibition, % at 7.9 µM; DNA fluorescent intercalator displacement, fluorescence;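 further: higher means more ethidium bromide displaced from hairpin DNA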
GPR7 antagonist: human neuropeptides B/W receptor 1 antagonism; P48145; GPR7-expressing cells, fluorescence antagonist assay; inhibition, % at 4.4 µM; hit rate 1.1% among 290,000; in the data active means inhibition above about 16%, passing the limit was not always enough;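 further: cells stimulated with the agonist NPW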
Target sequence (P48145 whole entry, looked up): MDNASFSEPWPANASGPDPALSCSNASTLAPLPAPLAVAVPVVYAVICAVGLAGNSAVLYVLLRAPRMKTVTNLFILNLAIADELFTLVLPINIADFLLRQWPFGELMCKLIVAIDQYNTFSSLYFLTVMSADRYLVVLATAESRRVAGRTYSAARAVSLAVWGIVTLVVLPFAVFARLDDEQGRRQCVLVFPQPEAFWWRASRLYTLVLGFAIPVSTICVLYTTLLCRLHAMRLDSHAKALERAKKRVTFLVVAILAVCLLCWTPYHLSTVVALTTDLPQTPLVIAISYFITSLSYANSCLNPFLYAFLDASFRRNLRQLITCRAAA
NS3 helicase inh: HCV NS3 helicase inhibition. NS3 helicase DNA unwinding, Cy5 molecular beacon fluorescence. inhibition, % at 10.9 µM. hit rate 0.56% among 290,000. AID 1800;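 active means inhibition above the mean of all tested compounds plus 3 SD, set per campaign, cut at about 35% in these data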
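Compound dosing – single dose, 10.9 µM nominal final, DMSO 0.8% final · System – NS3 helicase fragment of HCV · Buffer or medium – MOPS pH 6.5, MgCl2, DTT, Tween20, BSA · Signal – Cy5 beacon fluorescence read at start and 1 h · Also added – annealed dual-labelled DNA beacon duplex, ATP-started · Schedule – 1 h at 25 °C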
pCIP destab: p/CIP protein destabilization. Q05BA5. F442A p/CIP-EGFP cells, EGFP fluorescence, 16 h. decrease of EGFP signal, % at 10 µM. hit rate 0.01% among 290,000;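 active means EGFP signal decrease of at least 30% at 10 µM or well 3 SD below plate mean, unless failing retest; inactive means the rest, including hits failing retest or dose response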
NS3 helicase cf: HCV NS3 helicase inhibition, confirmation assay; shares compounds with NS3 helicase inh; NS3 helicase DNA unwinding, Cy5 molecular beacon fluorescence; inhibition, % at 10.9 µM; hit rate 31% among 1,600; AID 1943;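 active means inhibition above the mean of all tested compounds plus 3 SD, cutoff set per campaign, cut at about 36% in these data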
DNA FID counter-2: counter-screen for HCV NS3 helicase inhibitors: DNA intercalator displacement; shares compounds with NS3 helicase inh; DNA fluorescent intercalator displacement, fluorescence; inhibition, % at 7.9 µM; hit rate 4% among 1,600;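 further: higher means more displacement of ethidium bromide from the DNA hairpin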
Each line names hits and unclear results; the compound was inactive in the other large screens (follow-up assays come after a bar, where shown). In the library only some 1.9% were active in any assay of this set; here they are far more common. Unless noted, no stated cut-off is given here; in the data, active means inhibition above about 37%; inactive means the rest.

Clc1ccc(CCC(Cn2ccnc2)Sc2c(Cl)cccc2Cl)cc1 (stereo not given)	none (no result: DNA FID counter-1, GPR7 antagonist, NS3 helicase inh, pCIP destab)
Cc1cccc(-n2c(O)c(/C=C3/C(c4ccccc4)=Nc4ccccc43)c(=O)[nH]c2=O)c1	none
N=C1c2ccccc2CN1c1ccc(F)c([N+](=O)[O-])c1	none
Cc1cc(C)cc(N2C(=O)NC(=O)/C(=C\C=C\c3ccco3)C2=O)c1	NS3 helicase inh 54 | NS3 helicase cf inactive | DNA FID counter-2 inactive
Cc1ccc(N2C(=O)NC(=O)/C(=C/C=C/c3ccco3)C2=O)cc1	NS3 helicase inh 39 | NS3 helicase cf inactive | DNA FID counter-2 inactive
CCC(=NCCCn1ccnc1)c1c(O)n(-c2ccc(OC)cc2)c(=O)[nH]c1=O	none
CCN1C[C@]2(C)CC[C@H](OC)[C@]34C2[C@H](OC(C)=O)[C@@]2(OCO[C@@]25C[C@H](OC)[C@H]2C[C@]3(O)C5[C@H]2OC)[C@@H]14	none
O=c1[nH]c(O)c(C=Nc2ccccc2Oc2ccccc2)c(=O)[nH]1	none
CC[C@H](C)[C@@H]1O[C@@]2(C=CC1C)CC1C[C@@H](CC=C(C)C(O[C@H]3CC(OC)C(O[C@H]4CC(OC)C(O)C(C)O4)C(C)O3)C(C)C=CC=C3CO[C@@H]4C(O)C(C)=C[C@@H](C(=O)O1)[C@]34O)O2 (stereo not given in full)	none (no result: DNA FID counter-1, GPR7 antagonist, NS3 helicase inh, pCIP destab)
O=C1NC(=O)N(Cc2ccco2)C(=O)/C1=C/c1cccn1CCOc1ccccc1Cl	NS3 helicase inh 43 | NS3 helicase cf inactive | DNA FID counter-2 inactive
O=C(O)Cn1cc(/C=C2\C(=O)NC(=O)N(c3ccc(Br)cc3)C2=O)c2ccccc21	NS3 helicase inh 49 | NS3 helicase cf inactive | DNA FID counter-2 inactive
Cc1ccc(OP(=O)(O)Oc2ccc(C)cc2)cc1	none (no result: pCIP destab)
CCCCN1C(=O)/C(=C/C=C/c2ccco2)C(=O)NC1=S	NS3 helicase inh 62 (no result: core dimer inh) | NS3 helicase cf 57 | DNA FID counter-2 inactive
O=C1NC(=S)NC(=O)C1=Cc1ccc(Br)s1	NS3 helicase inh 45 | NS3 helicase cf 56 | DNA FID counter-2 inactive
Cc1c2ccncc2c(C)c2c1[nH]c1ccccc12	DNA FID counter-1 54, NS3 helicase inh 42 | NS3 helicase cf 57 | DNA FID counter-2 83
c1ccc2c(CN3CCOCC3)c[nH]c2c1	none
NCc1cc(=O)[nH]o1	none (no result: DNA FID counter-1, GPR7 antagonist, NS3 helicase inh, pCIP destab)
O=C1NC(=O)N(Cc2ccccc2)C(=O)/C1=C\c1ccco1	NS3 helicase inh 39 | NS3 helicase cf inactive | DNA FID counter-2 inactive
CC(C)c1ccc(N2C(=O)NC(=O)/C(=C/C=C/c3ccco3)C2=O)cc1	none
COc1ccc(CN2C(=O)NC(=O)/C(=C/c3ccoc3)C2=O)cc1	NS3 helicase inh 54 | NS3 helicase cf inactive | DNA FID counter-2 inactive
Cc1cccc(N2C(=O)NC(=O)/C(=C\c3ccc4c(c3)CCCN4Cc3ccccc3)C2=O)c1	none
O=C1NC(=O)N(Cc2ccc(F)cc2)C(=O)/C1=C\C=C\c1ccco1	NS3 helicase inh 41 | NS3 helicase cf inactive | DNA FID counter-2 inactive
CC(C)c1onc(C(=O)N2CCC3(CC2)OCCO3)c1[N+](=O)[O-]	none
O=C(Cn1ncn2c(cc3cc(F)ccc32)c1=O)N1CCC2(CC1)OCCO2	none
CCCCN1C(=O)/C(=C/c2ccc(N(C)C)cc2)C(=O)N(Cc2ccco2)C1=O	none
C=CCn1c(O)c(/C=N/N2CCCCC2)c(=O)[nH]c1=O	none
O=C(O)Cn1cc(/C=C2\C(=O)NC(=O)N(Cc3ccco3)C2=O)c2ccccc21	none
Cc1cc(/C=C2/C(=O)NC(=O)N(Cc3ccco3)C2=O)c(C)n1-c1ccccc1O	NS3 helicase inh 49 | NS3 helicase cf inactive | DNA FID counter-2 inactive
Cc1ccccc1N1C(=O)/C(=C/c2ccco2)C(=O)NC1=S	core dimer inh 70, NS3 helicase inh 81 | NS3 helicase cf 83 | DNA FID counter-2 inactive
CCCCN1C(=O)/C(=C\c2ccco2)C(=O)N(CCc2ccccc2)C1=O	NS3 helicase inh 38 | NS3 helicase cf 69 | DNA FID counter-2 inactive
CN(C)c1ccc(N=Cc2c(O)n(CCC3=CCCCC3)c(=O)[nH]c2=O)cc1	NS3 helicase inh 40 | NS3 helicase cf inactive | DNA FID counter-2 inactive
CCN1C[C@]2(CO)CC[C@H](OC)[C@@]34C2[C@H](OC)[C@@](O)(C13)[C@@]1(O)C[C@H](OC)[C@H]2C[C@@H]4[C@@H]1[C@H]2OC	none
O=c1[nH]c(=S)n(CCC2=CCCCC2)c(O)c1/C=N/N1CCOCC1	NS3 helicase inh 41 | NS3 helicase cf inactive | DNA FID counter-2 inactive
